Bioassay records: PubChem BioAssay, several laboratories
The list is not random: actives were taken first. Their share in the collection is about 1.9%.
MT stabilizer: stabilizes microtubules in HeLa cells. HeLa tubulin immunostaining HCS, 24 h; share of cells brighter than vehicle mean+2SD. % tubulin-high responders, % at 10 µM. actives 0.83% (n = 200,000). AID 2205;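 active = plate Z-score above 3 for both tubulin-high and condensed-nucleus cell shares, with cell loss under 80%, at 10 µM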;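 note: anti alpha tubulin signal scored within the nucleus-defined area of each cell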
b-catenin transl: modulators of beta-catenin nuclear translocation | HeLa beta-catenin nuclear translocation, immunofluorescence imaging | nuclear translocation activity, % at 5 µM | actives 0.3% (n = 190,000);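 active = nuclear translocation activity above 50% at 5 µM, with a well cell count of 50 or more; inconclusive = wells under 50 cells across six images, flagged as toxic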;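 note: per-cell ratio of nuclear to cytoplasmic median beta-catenin stain intensity; plate controls were DMSO negative control for no effect and GSK-3 inhibitor IX positive control for full effect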
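System: HeLa cells, endogenous beta-catenin; compound dosing: 5 µM primary single dose, 0.1% DMSO, 0.02–20 µM confirmation series; incubation: 24 h compound exposure at 37°C, 5% CO2; signal: beta-catenin immunofluorescence imaging with DAPI; evaluation: % activation, nuclear-to-cytoplasmic median beta-catenin signal ratio per cell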
Ins promoter up: MIN6 insulin promoter up-regulation. actives 0.3% (n = 190,000). MIN6 insulin promoter-GFP reporter, high-content imaging; hits give high values. z-score at 5 µM;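 active = z-score above 3 at 5 µM with at least 500 cells counted in the well; inconclusive = wells under 500 cells, flagged as cytotoxic or low count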
Autophagy mod: alters autophagy in cells; MEF GFP-LC3 puncta imaging; test concentration mostly 10 µM; calls only at 10 µM (by protocol); actives 0.98% (n = 190,000); AID 463193;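 active = percentage of spot-positive cells more than 3 SD above its plate mean, without a fluorescence outlier flag or 80% toxicity; inconclusive = no clear call, values can overlap the other calls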;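 note: spot-positive cell cutoff set from DMSO-treated cells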
* hit, by the source's call; i = inactive; ? = inconclusive; . = no result given; + = active, no number.

SMILES	MT stabilizer	b-catenin transl	Ins promoter up	Autophagy mod
C=CCc1ccc(OCCOCCNCCOC)c(OC)c1	4.4	-2.5	-0.48	i
COc1ccccc1OCC(O)Cn1c(=N)n(CCN2CCCCC2)c2ccccc21 (stereo not drawn)	2.2	.	-5.05	+
CC1=NNC(=O)/C1=C\c1cn(-c2ccccc2)nc1-c1ccc(Cl)cc1	79.2	1.0	0.35	+
O=C(C1=C[C@H](C2CC2)C[C@H](OCCCCO)O1)N1CCN(Cc2ccccc2)CC1	2.4	-1.0	3.72*	i
COC(=O)NC(=S)Nc1ccc(Oc2ccc(Cl)cc2Cl)c(Cl)c1	26.0*	-2.7	.	i
Cc1ccc(S(=O)(=O)Nc2ccnc3ccccc23)cc1	1.5	-3.3	.	i
COc1ccc(OC)c(CN2C(=O)c3ccccc3C2C(=O)NCc2cccnc2)c1 (stereo not drawn)	3.0	-1.3	0.27	i
Cc1cc(C(=O)N2CCN(c3cccc(Cl)c3)CC2)c(C)o1	59.8*	.	-0.28	i
Cc1cccc(N2CCN(C(=S)Nc3ccc4nc(N5CCN(C)CC5)cc(C)c4c3)CC2)c1C	7.6	3.1	.	+
OC(COc1cccc2ccccc12)CN1CCN(c2ccccc2Cl)CC1 (stereo not drawn)	.	-0.9	3.51*	.
COc1ccc2c(c1)c1nc3ccccc3nc1n2Cc1ccc(OC(C)C)c(OC)c1	5.6	1.3	0.95	+
COc1ccc(C(=O)Nc2ccc3oc(Cc4ccc(Cl)cc4)nc3c2)cc1OC	8.6	.	-0.86	i
CCc1cc(C(=O)OC)c(NC(=O)CC2Nc3cc(C)c(C)cc3NC2=O)s1 (stereo not drawn)	1.1	-1.7	0.06	+
NC(=O)c1cccnc1Nc1ccccc1Cl	3.5	-0.7	0.61	i
CCS(=O)(=O)N1CCC(C(=O)NCC2CCCO2)CC1 (stereo not drawn)	2.4	-1.3	1.79	i
COc1cccc(N/C(SC)=C(/C#N)C(N)=O)c1	21.7*	-1.4	0.09	i
CCOC(=O)C1CCCN(C(=O)c2ccc(Cn3c(=S)[nH]c4cc(C(=O)OC)ccc4c3=O)cc2)C1 (stereo not drawn)	18.0*	.	-0.16	i
Cc1nnc(NC(=O)c2sc3nc(-c4cccs4)cc(C(F)(F)F)c3c2N)s1	4.7	3.0	.	+
O=C(CCN1CCN(c2ccccc2)CC1)N/N=C/c1ccccc1OC(F)F	5.5	.	0.01	+
COc1ccc(NC(=O)c2sc3nc(Cc4ccccc4)cc(C(F)(F)F)c3c2N)cc1OC	i	-1.4	-0.33	i
O=C(Nc1c(S(=O)(=O)c2ccc(Cl)cc2)csc1Br)c1ccccc1Cl	.	0.1	-0.02	.
Cc1ccc(C(=O)NCc2ccccc2)cc1Br	1.9	-1.2	0.28	i
COc1ccccc1Nc1nc(-c2ccc3c(c2)NC(=O)CO3)cs1	23.7*	0.0	-0.46	i
CN(C(=S)NC1CCCCC1)C1(c2ccccc2Cl)CCCCC1=O (stereo not drawn)	5.2	-1.6	-0.11	+
CCN(CC(=O)Nc1ccccc1OC)CC(=O)Nc1ccccc1C(F)(F)F	17.8*	3.7	0.1	i
SMILES	MT stabilizer	b-catenin transl	Ins promoter up	Autophagy mod
Cc1c(NS(=O)(=O)c2ccc(C(=O)NCc3ccccc3)cc2)c(=O)n(-c2ccccc2)n1C	3.2	-3.1	0.08	i
COc1ccccc1Oc1ccc(-c2cnc3ccccc3n2)cc1[N+](=O)[O-]	1.3	0.5	.	i
COC(=O)CCC(=O)NC(=S)Nc1sc(C)c(C)c1C(N)=O	21.2*	1.3	-0.89	i
O/N=C(\c1ccc(Cl)cc1Cl)c1ncc(C(F)(F)F)cc1Cl	2.0	.	1.93	i
C=CCCC(=O)Nc1nc(C)c(-c2csc(Nc3ccccc3OC)n2)s1	35.7	56.4*	-1.65	i
COc1ccc(/C=N/NC(=O)CCn2c3ccccc3c3ccccc32)cc1O	18.5*	52.9*	-0.28	i
COc1cccc(-c2cc(=O)c3cc(NC(=O)c4ccc(Cl)cc4)ccc3[nH]2)c1	25.7*	-0.1	1.26	i
Cn1nc(-c2ccccc2F)c2cc(C(=O)Nc3ccc4c(c3)OCCO4)sc21	2.8	.	-0.65	i
CN(C)c1ccc(/C=N/NC(=O)c2ccccc2)cc1	14.0*	2.5	-0.21	i
Cc1ccc(NC(=O)NCCCN2CCOCC2)cc1	2.1	.	.	i
CN(c1ccccc1C(=O)N1CCN(c2cccc(Cl)c2)CC1)S(C)(=O)=O	5.2	.	-0.14	i
CCCCN(C)CC(O)Cn1cc(/C=C/C(=O)c2cccs2)c2ccccc21 (stereo not drawn)	3.0	-0.6	4.79*	i
CCC(C)NC(=O)c1cc(Sc2nnc(C)s2)nc2ccccc12 (stereo not drawn)	1.6	1.6	0.03	i
